Measured values reported in ChEMBL document CHEMBL1159071, “Discovery of 4-(5-methyloxazolo[4,5-b]pyridin-2-yl)-1,4-diazabicyclo[3.2.2]nonane (CP-810,123), a novel alpha 7 nicotinic acetylcholine receptor agonist for the treatment of cognitive disorders in schizophrenia: synthesis, SAR development, and in vivo efficacy in cognition models” (J Med Chem, 2010).

Columns and labels:
[1] = biological target: Neuronal acetylcholine receptor subunit alpha-7 (Homo sapiens, UniProt P36544); assay: Displacement of [125I]BTX from human alpha7 nicotinic acetylcholine receptor expressed in IMR32 cells; type: cell-based, IMR-32
Outline: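 Human α7 nAChR in IMR-32 cells, [125I]BTX radioligand. Six-point concentration-response curve, run in triplicate and averaged.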

Rattus norvegicus = assay: Free plasma concentration in Sprague-Dawley rat auditory sensory gating deficit model at 0.3 mg/kg, sc after 40 mins; type: functional; details: route subcutaneous
Outline: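 Rats given 0.3 mg/kg sc; free plasma concentration measured about 40 min after dosing.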

Chain of Neuronal acetylcholine receptor subunit alpha-7 (P36544 whole entry): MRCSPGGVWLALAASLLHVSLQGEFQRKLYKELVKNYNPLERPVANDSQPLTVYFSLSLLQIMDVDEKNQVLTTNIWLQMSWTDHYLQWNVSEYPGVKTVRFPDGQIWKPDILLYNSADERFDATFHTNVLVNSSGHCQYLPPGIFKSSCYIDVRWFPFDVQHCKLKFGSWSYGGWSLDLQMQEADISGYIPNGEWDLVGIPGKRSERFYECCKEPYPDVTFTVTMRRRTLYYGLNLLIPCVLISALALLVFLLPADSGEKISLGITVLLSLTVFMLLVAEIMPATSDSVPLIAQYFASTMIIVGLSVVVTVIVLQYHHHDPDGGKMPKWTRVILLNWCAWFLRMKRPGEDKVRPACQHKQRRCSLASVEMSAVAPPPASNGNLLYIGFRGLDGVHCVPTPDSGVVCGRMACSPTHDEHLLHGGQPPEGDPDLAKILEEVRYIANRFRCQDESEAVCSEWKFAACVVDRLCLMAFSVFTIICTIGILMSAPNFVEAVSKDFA

With Cc1ccc2oc(N3CCN4CCC3CC4)nc2n1 the Ki [1] was 16.4 nM and the “Cp(f)” value (Rattus norvegicus) was 326 nM.
